{"source": "ChEMBL document CHEMBL1154191", "about": "“Evaluation of spirocyclic 3-(3-fluoropropyl)-2-benzofurans as sigma1 receptor ligands for neuroimaging with positron emission tomography” (J Med Chem, 2009)", "key": {"[1]": {"tested_on": "Liver", "assay": "Metabolic stability in CD1 mouse liver homogenate assessed as formation of 3-(3-Fluoropropyl)-3H-spiro[[2]benzofuran-1,4'-piperidine], 4-((3-(3-fluoropropyl)-3H-spiro[isobenzofuran-1,4'-piperidine]-1'-yl)methyl)phenol and 1-(1'-benzyl-3H-spiro[isobenzofuran-1,4'-piperidine]-3-yl)-3-fluoropropan-2-ol at 200 to 300 MBq, iv after 45 mins postinjection by radio-HPLC and radio-TLC", "format": "ADME, organism-based", "settings": "in vivo, 0.75 h", "procedure,_shortened": "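Mice received 200-300 MBq [18F] tracer in 200 μL 0.9% saline via the tail vein, and samples were taken at 45 and 60 min (n=2 per time). Plasma was obtained by centrifugation (2000g, 4 °C, 10 min); brain and liver were homogenised in ice-cold 50 mM TRIS-HCl pH 7.4. Samples were precipitated with ice-cold MeCN and centrifuged (4000g, 4 °C, 15 min), and supernatants were analysed by gradient radio-HPLC and radio-TLC, with HPLC fractions γ-counted.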"}, "[2]": {"tested_on": "Muscle tissue", "assay": "Biodistribution in CD1 mouse muscle assessed per gram of wet tissue at 400 to 600 kBq, iv after 5 mins post-injection by gamma counting", "format": "ADME, organism-based", "settings": "in vivo", "procedure,_shortened": "(§1)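 Female CD-1 mice (~8-12 weeks, 20-28 g), habituated ≥48 h and fasted 24 h with water available. The [18F] tracer (>150 GBq/μmol at end of synthesis) was given in 200 μL saline into the tail vein of conscious animals. At each time point, n=4-5, mice were anaesthetised, blood and urine sampled, then killed by cervical dislocation. Organs were weighed and γ-counted, and values calculated as % ID/g wet tissue.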"}, "[3]": {"tested_on": "Blood", "assay": "Biodistribution in CD1 mouse blood assessed per gram of wet tissue at 400 to 600 kBq, iv after 60 mins post-injection by gamma counting in presence of 1 mg/kg, ip sigma 1/sigma 2 receptor antagonist haloperidol treated before compound addition", "format": "organism-based", "parameters": "dose 1 mg/kg, route intravenous", "settings": "in vivo, 1 h", "procedure,_shortened": "(§2)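 Blocking arm in fasted female CD-1 mice (n=5). […] Animals were killed at 60 min post-injection, and organs were weighed and γ-counted as % ID/g wet tissue. Percent change was taken against the 60 min control group, with two-tailed unpaired Student's t test.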"}, "[4]": {"assay": "Biodistribution in CD1 mouse urine assessed as per gram of wet bladder at 400 to 600 kBq, iv after 60 mins post-injection by gamma counting", "format": "ADME, organism-based", "settings": "in vivo, 1 h", "procedure,_shortened": "as §1"}, "[5]": {"tested_on": "Pancreas", "assay": "Biodistribution in CD1 mouse pancreas assessed per gram of wet tissue at 400 to 600 kBq, iv after 120 mins post-injection by gamma counting", "format": "ADME, organism-based", "settings": "in vivo, 2 h", "procedure,_shortened": "as §1"}, "[6]": {"tested_on": "Pancreas", "assay": "Biodistribution in CD1 mouse pancreas assessed per gram of wet tissue at 400 to 600 kBq, iv after 60 mins post-injection by gamma counting", "format": "ADME, organism-based", "settings": "in vivo, 1 h", "procedure,_shortened": "as §1"}, "[7]": {"assay": "Biodistribution in CD1 mouse urine assessed as per gram of wet bladder at 400 to 600 kBq, iv after 5 mins post-injection by gamma counting", "format": "ADME, organism-based", "settings": "in vivo", "procedure,_shortened": "as §1"}, "[8]": {"assay": "Biodistribution in CD1 mouse urine assessed as per gram of wet bladder at 400 to 600 kBq, iv after 30 mins post-injection by gamma counting", "format": "ADME, organism-based", "settings": "in vivo, 0.5 h", "procedure,_shortened": "as §1"}, "[9]": {"tested_on": "Stomach", "assay": "Biodistribution in CD1 mouse stomach assessed per gram of wet tissue at 400 to 600 kBq, iv after 60 mins post-injection by gamma counting", "format": "ADME, organism-based", "settings": "in vivo, 1 h", "procedure,_shortened": "as §1"}, "[10]": {"assay": "Ratio of drug level in cerebellum to plasma in CD1 mouse at 400 to 600 kBq, iv after 60 mins post-injection in presence of 1 mg/kg, ip sigma 1/sigma 2 receptor antagonist haloperidol treated before compound addition", "format": "organism-based", "parameters": "route intravenous", "procedure,_shortened": "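Killed 60 min pi; blood and cerebellum weighed, γ-counted as % ID/g wet tissue, ratio derived; Student's two-tailed t test versus untreated controls.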"}, "[11]": {"tested_on": "Blood", "assay": "Biodistribution in CD1 mouse blood assessed per gram of wet tissue at 400 to 600 kBq, iv after 60 mins post-injection by gamma counting", "format": "ADME, organism-based", "settings": "in vivo, 1 h", "procedure,_shortened": "(§3)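 Female CD-1 mice (~8-12 weeks, 20-28 g) were fasted 24 h with free water. Conscious mice got 400-600 kBq [¹⁸F] tracer in saline by tail vein. At 5, 30, 60 or 120 min (n=4-5 per time) they were anesthetized, blood and urine sampled, then killed by cervical dislocation. Organs were weighed and γ-counted, giving % ID/g wet tissue.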"}, "[12]": {"assay": "Biodistribution in CD1 mouse adrenal gland assessed per gram of wet tissue at 400 to 600 kBq, iv after 120 mins post-injection by gamma counting", "format": "ADME, organism-based", "settings": "in vivo, 2 h", "procedure,_shortened": "as §3"}, "[13]": {"tested_on": "Muscle tissue", "assay": "Biodistribution in CD1 mouse muscle assessed per gram of wet tissue at 400 to 600 kBq, iv after 60 mins post-injection by gamma counting in presence of 1 mg/kg, ip sigma 1/sigma 2 receptor antagonist haloperidol treated before compound addition", "format": "organism-based", "parameters": "route intravenous", "settings": "in vivo, 1 h", "procedure,_shortened": "(§4)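 They were killed at 60 min pi, and organs were weighed and γ-counted as % ID/g wet tissue. Comparison with controls used Student's t test (independent, two-tailed).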"}, "[14]": {"assay": "Biodistribution in CD1 mouse adrenal gland assessed per gram of wet tissue at 400 to 600 kBq, iv after 5 mins post-injection by gamma counting", "format": "ADME, organism-based", "settings": "in vivo", "procedure,_shortened": "as §3"}, "[15]": {"tested_on": "Brain", "assay": "Biodistribution in CD1 mouse brain assessed per gram of wet tissue at 400 to 600 kBq, iv after 5 mins post-injection by gamma counting", "format": "ADME, organism-based", "settings": "in vivo", "procedure,_shortened": "as §3"}, "[16]": {"tested_on": "Spleen", "assay": "Biodistribution in CD1 mouse spleen assessed per gram of wet tissue at 400 to 600 kBq, iv after 5 mins post-injection by gamma counting", "format": "ADME, organism-based", "settings": "in vivo", "procedure,_shortened": "as §1"}, "[17]": {"assay": "Chemical stability in solution of 0.9% NaCl, phosphate buffer saline and Tris-HCl up to 120 mins", "format": "physicochemical", "settings": "2 h"}, "[18]": {"tested_on": "Cerebellum", "assay": "Biodistribution in CD1 mouse cerebellum assessed per gram of wet tissue at 400 to 600 kBq, iv after 5 mins post-injection by gamma counting", "format": "ADME, organism-based", "settings": "in vivo", "procedure,_shortened": "as §3"}, "[19]": {"assay": "Ratio of drug level in cerebellum to plasma in CD1 mouse at 400 to 600 kBq, iv after 120 mins post-injection", "format": "ADME, organism-based", "procedure,_shortened": "(§5)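 Female CD-1 mice (~8-12 weeks, 20-28 g), fasted 24 h with free water; 400-600 kBq tracer in 200 μL saline by tail vein into conscious animals. Killed at set times pi (n=4-5 per time); blood and organs weighed, γ-counted, expressed as % ID/g wet tissue; ratio from cerebellum and plasma uptake.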"}, "[20]": {"assay": "Ratio of drug level in cerebellum to plasma in CD1 mouse at 400 to 600 kBq, iv after 5 mins post-injection", "format": "ADME, organism-based", "procedure,_shortened": "as §5"}, "[21]": {"assay": "Biodistribution in CD1 mouse gonad assessed per gram of wet tissue at 400 to 600 kBq, iv after 5 mins post-injection by gamma counting", "format": "ADME, organism-based", "settings": "in vivo", "procedure,_shortened": "as §3"}, "[22]": {"assay": "Biodistribution in CD1 mouse adrenal gland assessed per gram of wet tissue at 400 to 600 kBq, iv after 30 mins post-injection by gamma counting", "format": "ADME, organism-based", "settings": "in vivo, 0.5 h", "procedure,_shortened": "as §3"}, "[23]": {"tested_on": "Brain", "assay": "Biodistribution in CD1 mouse brain assessed per gram of wet tissue at 400 to 600 kBq, iv after 60 mins post-injection by gamma counting in presence of 1 mg/kg, ip sigma 1/sigma 2 receptor antagonist haloperidol treated before compound addition", "format": "organism-based", "parameters": "dose 1 mg/kg, route intravenous", "settings": "in vivo, 1 h", "procedure,_shortened": "as §2"}, "[24]": {"assay": "Biodistribution in CD1 mouse thymus assessed per gram of wet tissue at 400 to 600 kBq, iv after 30 mins post-injection by gamma counting", "format": "ADME, organism-based", "settings": "in vivo, 0.5 h", "procedure,_shortened": "as §1"}, "[25]": {"assay": "Biodistribution in CD1 mouse gonad assessed per gram of wet tissue at 400 to 600 kBq, iv after 120 mins post-injection by gamma counting", "format": "ADME, organism-based", "settings": "in vivo, 2 h", "procedure,_shortened": "as §3"}, "[26]": {"assay": "Biodistribution in CD1 mouse thymus assessed per gram of wet tissue at 400 to 600 kBq, iv after 60 mins post-injection by gamma counting in presence of 1 mg/kg, ip sigma 1/sigma 2 receptor antagonist haloperidol treated before compound addition", "format": "organism-based", "parameters": "route intravenous", "settings": "in vivo, 1 h", "procedure,_shortened": "as §4"}}}
{"smiles": "[18F]CCCC1OC2(CCN(Cc3ccccc3)CC2)c2ccccc21", "note": "(stereo unspecified)", "values": [{"measurement": "Activity", "setting": "[1]", "value": 45, "unit": "%"}, {"measurement": "Drug uptake", "setting": "[2]", "value": 2.18, "unit": "%ID"}, {"measurement": "Drug uptake", "setting": "[3]", "value": 0.56, "unit": "%ID"}, {"measurement": "Drug uptake", "setting": "[4]", "value": 7.84, "unit": "%ID"}, {"measurement": "Drug uptake", "setting": "[5]", "value": 10.5, "unit": "%ID"}, {"measurement": "Drug uptake", "setting": "[6]", "value": 8.92, "unit": "%ID"}, {"measurement": "Drug uptake", "setting": "[7]", "value": 2.89, "unit": "%ID"}, {"measurement": "Drug uptake", "setting": "[8]", "value": 24.3, "unit": "%ID"}, {"measurement": "Drug uptake", "setting": "[9]", "value": 3.17, "unit": "%ID"}, {"measurement": "Kp at 1 h", "setting": "[10]", "value": 1}, {"measurement": "Drug uptake", "setting": "[11]", "value": 0.37, "unit": "%ID"}, {"measurement": "Drug uptake", "setting": "[12]", "value": 5.86, "unit": "%ID"}, {"measurement": "Drug uptake", "setting": "[13]", "value": 0.9, "unit": "%ID"}, {"measurement": "Drug uptake", "setting": "[14]", "value": 10.6, "unit": "%ID"}, {"measurement": "Drug uptake", "setting": "[15]", "value": 3.66, "unit": "%ID"}, {"measurement": "Drug uptake", "setting": "[16]", "value": 4.51, "unit": "%ID"}, {"measurement": "Stability", "setting": "[17]", "value": "Stable"}, {"measurement": "Drug uptake", "setting": "[18]", "value": 4.62, "unit": "%ID"}, {"measurement": "Kp at 2 h", "setting": "[19]", "value": 5.48}, {"measurement": "Kp at 5 min", "setting": "[20]", "value": 2.49}, {"measurement": "Drug uptake", "setting": "[21]", "value": 3.4, "unit": "%ID"}, {"measurement": "Drug uptake", "setting": "[22]", "value": 7.63, "unit": "%ID"}, {"measurement": "Drug uptake", "setting": "[23]", "value": 0.54, "unit": "%ID"}, {"measurement": "Drug uptake", "setting": "[24]", "value": 3.26, "unit": "%ID"}, {"measurement": "Drug uptake", "setting": "[25]", "value": 4.16, "unit": "%ID"}, {"measurement": "Drug uptake", "setting": "[26]", "value": 2.36, "unit": "%ID"}]}
